A selection: hits, their analogues and other compounds. The true share with any hit is near 3.5%.
RGS4 block: RGS4 inhibitors, primary screen, cell-based, HEK293 M3R inducible RGS4, calcium flux. Regulator of G-protein signaling 4 (Homo sapiens), P49798. Fluo-4 calcium flux; stronger effect = higher value; triggered by carbachol at its EC20. B-score at 10 µM. hit rate 0.45% among 310,000;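 active = B-score, a plate-corrected calcium signal, over three deviations above library mean, with baseline fluorescence within five deviations of library mean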;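 also: RGS4 expression induced by doxycycline in cells with stable M3 receptor; B-score is computed from the integrated fluorescence ratio over baseline after carbachol; higher B-score means a larger calcium signal and so more RGS4 inhibition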
Target sequence (P49798 whole entry, looked up): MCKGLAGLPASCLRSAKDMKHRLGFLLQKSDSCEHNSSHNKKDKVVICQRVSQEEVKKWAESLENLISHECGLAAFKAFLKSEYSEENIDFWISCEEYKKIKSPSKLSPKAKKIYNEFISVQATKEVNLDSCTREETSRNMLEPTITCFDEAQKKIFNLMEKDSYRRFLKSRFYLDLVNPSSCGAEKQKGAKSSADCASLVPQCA
RGS4 act: RGS4 potentiators or activators, primary screen, cell-based, HEK293 M3R inducible RGS4, calcium flux. carbachol calcium flux Fluo4; stronger effect = lower value. B-score at 10 µM. hit rate 0.92% among 310,000. AID 463111, 2010;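 active = B-score of the integrated calcium signal more than 4 SD below the library mean, with starting fluorescence not abnormally high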;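 also: negative B-score means reduced calcium response which marks RGS4 activation or potentiation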
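System – HEK293 FlpIn-TREx cells, stable M3R, doxycycline-inducible RGS4 · Reagent – ECmax carbachol challenge · Times – compound preincubation 20 min at room temperature before agonist · Technique – Fluo4 fluorescence kinetic imaging of calcium · Measure – B score of integrated Fluo4 ratio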
MrgX1 agonist: agonists of human MrgX1 receptor, primary screen, HEK293 cells, Fluo-4 calcium flux; Mas-related G-protein coupled receptor member X1 (Homo sapiens), Q96LB2; Fluo-4 calcium fluorescence, agonist mode; stronger effect = higher value; B-score at 10 µM; hit rate 0.44% among 310,000;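 active = calcium response B-score plate-corrected fluorescence ratio at least 3 library SD, with starting fluorescence B-score inside 5 SD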
Target sequence (Q96LB2 whole entry, looked up): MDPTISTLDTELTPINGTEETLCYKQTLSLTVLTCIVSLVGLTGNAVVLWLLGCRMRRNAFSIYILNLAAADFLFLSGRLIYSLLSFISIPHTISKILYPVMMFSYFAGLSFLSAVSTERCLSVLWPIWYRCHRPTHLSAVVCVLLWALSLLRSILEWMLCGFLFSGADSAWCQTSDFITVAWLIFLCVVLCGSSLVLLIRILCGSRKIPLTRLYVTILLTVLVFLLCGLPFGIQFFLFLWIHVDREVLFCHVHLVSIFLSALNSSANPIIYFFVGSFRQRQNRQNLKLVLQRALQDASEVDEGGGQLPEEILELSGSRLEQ
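Test system: Stable human MrgX1 HEK293 cell line | Schedule: Overnight plating before 1 h dye loading | Read-out basis: Baseline-normalised fluorescence change ratio, B-scored | Detection: Kinetic calcium dye fluorescence, Fluo-4 NW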
MrgX1 antagonist: antagonists of human MrgX1 receptor, primary screen, HEK293 cells, Fluo-4 calcium flux | BAM8-22 antagonism; stronger effect = lower value | B-score at 10 µM | hit rate 1.3% among 310,000;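 active = calcium-response B-score plate-corrected more than 3 library SD below zero, starting fluorescence within 5 deviations, no agonist response on first addition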;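 also: peak minus trough fluorescence over baseline after final BAM8-22 challenge near maximal dose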
MrgX1 PAM: positive allosteric modulators of MrgX1, primary screen, HEK293 cells, Fluo-4 calcium flux. Mas-related G-protein coupled receptor member X1 (Homo sapiens), Q96LB2. FDSS; stronger effect = higher value. B-score at 10 µM. hit rate 0.63% among 310,000;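 active = plate-corrected calcium response at least 3 library SD above typical, normal starting fluorescence, not activating the receptor alone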;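 also: compound read alongside a low EC10 to EC30 dose of BAM8-22 agonist; peak minus trough fluorescence over baseline measured at the second addition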
MrgX1 ag reconf: MrgX1 receptor agonists, duplicate retest, confirmation, HEK293 cells, Fluo-4 calcium flux; AID 602412, 2012; activation, % at 10 µM; hit rate 78% among 600; shares compounds with MrgX1 agonist; Fluo-4 calcium fluorescence, FDSS;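 active = calcium signal rise, corrected for plate position, at least 3 library SD high, with starting brightness within 5 such deviations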
HEK293 Ca flux: nonspecific calcium signal in parental HEK293, confirmation, counter-screen for MrgX1 antagonist project, parental HEK293 cells, Fluo-4 calcium flux; Fluo-4 calcium fluorescence, FDSS; fluorescence ratio F(max-min)/F0 at 10 µM; hit rate 2% among 4,000; AID 624111, 2012; shares compounds with MrgX1 antagonist;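 active = duplicate-averaged calcium fluorescence ratio at least three times the standard deviation of buffer wells, a nonspecific response in parental cells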
HEK293 Ca counter: calcium response in parental HEK293 cells, primary screen, counter-screen for MrgX1 allosteric activator project, cell-based, Fluo-4 calcium flux, duplicate; fluorescence ratio F(max-min)/F0 at 10 µM; shares compounds with MrgX1 antagonist; hit rate 0.4% among 4,000; Fluo-4 fluorescence ratio; stronger effect = higher value; AID 624114, 2012;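 active = calcium fluorescence ratio, averaged over duplicates, at least 3 SD of the buffer-well ratio, meaning a nonspecific response in receptor-free cells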;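 also: untransfected parental HEK293 lacking MrgX1 used as counterscreen for MrgX1 allosteric activators; fluorescence change taken during the second addition on a kinetic imager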
HEK293 Ca cntr2: calcium response in parental HEK293 cells, primary screen, counter-screen for MrgX1 agonist project, cell-based, Fluo-4 calcium flux, duplicate, agonist mode; Fluo-4 calcium fluorescence (FDSS); stronger effect = higher value; AID 624115, 2012; hit rate 8.7% among 4,000; fluorescence ratio F(max-min)/F0 at 10 µM; shares compounds with MrgX1 antagonist;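 active = calcium fluorescence ratio at least three times the spread of buffer wells, meaning a non-specific response in parental cells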
An asterisk follows results filed as active; i = inactive; . = not tested or not shown.

SMILES	RGS4 block	RGS4 act	MrgX1 agonist	MrgX1 antagonist	MrgX1 PAM	MrgX1 ag reconf	HEK293 Ca flux	HEK293 Ca counter	HEK293 Ca cntr2
CCC1CCC(N2CCN(c3cccc(OC)c3)CC2)CC1 (stereo unspecified)	i	i	i	i	i	.	.	.	.
CCOCCCNC(=O)CSc1nnc(-c2ccc(S(=O)(=O)N3CCCC3)cc2)n1C	i	i	i	i	i	.	.	.	.
N#Cc1cn(Cc2ccccc2)c2ccccc12	i	i	30*	i	i	161%*	i	i	i
CCOC(=O)COc1cc([N+](=O)[O-])cc2cccnc12	i	i	i	i	i	.	.	.	.
COc1cc(/C=C2\C(=N)N3N=CSC3=NC2=O)ccc1OS(=O)(=O)c1ccccc1	i	i	73*	i	i	383%*	i	i	77*
O=C(NNC(=O)C1CCCCC1)c1cnccn1	i	i	i	i	i	.	.	.	.
Cc1ccc(-c2[nH]c(-c3ccccc3)nc2SCC(=O)NCC2CCCO2)cc1 (stereo unspecified)	i	i	34*	i	i	239%*	i	i	49*
CC1CN(C(=S)Nc2ccc(SC(F)F)cc2)CC(C)O1 (stereo unspecified)	i	i	i	i	i	.	.	.	.
O=c1c2ccccc2sc2ccc(NCCCN3CCOCC3)cc12	i	i	34*	i	i	324%*	i	i	107*
CN(C)CCOC1c2ccccc2CCc2ccc3ccccc3c21 (stereo unspecified)	i	i	57*	i	i	142%*	i	i	i
O=C(O)Cc1sc(Nc2ccc(F)cc2)nc1-c1cccs1	i	i	32*	i	i	i	i	i	i
CCOc1ccc(CSC(=N)N)cc1Cl	i	i	33*	i	i	179%*	i	i	i
Cc1cccc(CCN2C(Nc3ccccc3)=NC[C@@H]2CC(C)C)c1	.	.	114*	i	i	586%*	i	i	101*
CCN(CC)c1ccc(/C=C/C(=O)C2C(=O)C=C(C)OC2=O)cc1 (stereo unspecified)	i	i	i	i	i	.	.	.	.
O=C(c1ccccc1)c1ccc(OCCn2cnc3ccccc3c2=O)cc1	i	i	i	i	i	.	.	.	.
O=C(NCc1cccnc1)c1nc(-c2ccccc2)n(-c2ccccc2)n1	i	i	i	i	i	.	.	.	.
COc1ccc(-c2[nH]c(-c3ccccc3)nc2SCC(=O)NC2CCCC2)cc1	i	i	29*	i	i	208%*	i	i	46*
CC1(c2ccccc2)CC(C)(C)N2C(=O)C(=O)c3cccc1c32 (stereo unspecified)	i	i	29*	i	i	i	i	i	i
CCOc1ccc(NC2=NCC(=O)N2CCc2ccccc2)cc1	i	i	27*	i	i	122%*	i	i	i
N#CC1=C(N)Oc2cc(O)ccc2C1c1cccs1 (stereo unspecified)	i	i	29*	i	i	i	i	i	i
Cc1cc2nc3ccc(N(C)C)cc3nc2cc1N	i	i	26*	i	i	259%*	i	i	i
N#CC1=C(N)Oc2cc(O)ccc2C1c1ccccc1 (stereo unspecified)	i	i	i	i	i	.	.	.	.
COc1cc(-c2cc(OC)c3c(C)oc(C)c3c(=O)c2)ccc1O	i	i	30*	i	i	175%*	i	i	i
CCCCCN(C(=O)CCC(=O)OCC(=O)c1c(C)cc(C)cc1C)c1c(N)n(CCCC)c(=O)[nH]c1=O	i	i	i	i	i	.	.	.	.
COc1cc(OC)cc(C(=O)NC(=S)NNC(=O)Cc2cccs2)c1	i	i	72*	i	i	535%*	i	i	102*
SMILES	RGS4 block	RGS4 act	MrgX1 agonist	MrgX1 antagonist	MrgX1 PAM	MrgX1 ag reconf	HEK293 Ca flux	HEK293 Ca counter	HEK293 Ca cntr2
N#CCCN1C(=O)C2(OCCO2)c2ccccc21	i	i	i	i	i	.	.	.	.
Cc1oc2cc(O)ccc2c(=O)c1-c1nncn1-c1ccccc1	i	i	30*	i	i	i	i	i	i
Cn1c(=O)c(C(=O)NNC(=O)c2ccccc2F)c(O)c2ccccc21	i	i	65*	i	i	405%*	i	i	71*
N#CCn1c(CCl)nc2ccccc2c1=O	i	i	42*	i	i	198%*	i	i	i
O=C(CCN1CCC(c2ccccc2)C1)c1cccs1 (stereo unspecified)	i	i	44*	i	i	140%*	i	i	i
CCn1c(=O)c(C(=O)NNC(=O)c2ccccc2Cl)c(O)c2ccccc21	i	i	105*	i	i	322%*	i	i	78*
COc1ccc(C(=O)NNC(=S)NC(=O)c2ccc(F)cc2)cc1Br	i	i	i	i	i	.	.	.	.
O=c1c2cc(Cl)ccc2nc(-c2ccc([N+](=O)[O-])cc2)n1O	i	i	72*	i	i	270%*	i	i	63*
O=C(OCC(=O)N1CCc2ccccc2C1)c1cc(=O)[nH]c2ccccc12	i	i	i	i	i	.	.	.	.
COc1ccccc1C(=O)NNC(=S)NC(=O)c1cccs1	i	i	80*	i	i	476%*	i	i	111*
CCc1ccccc1N(C(=O)Cn1nnc2ccccc21)C(C(=O)NCCOC)c1ccco1 (stereo unspecified)	i	i	i	i	i	.	.	.	.
CCCOc1ccc(C(=O)NNC(=S)NC(=O)c2ccco2)cc1	i	i	146*	i	i	661%*	i	i	127*
COc1cc(CN2CCNC(=O)C2CC(=O)N(C)Cc2ncc[nH]2)cc(OC)c1 (stereo unspecified)	i	i	i	i	i	.	.	.	.
